Calls of active or inactive are those of the source. The rule behind the calls is not given here.
What was measured:
[1] = target: Kappa-type opioid receptor (Cavia porcellus, UniProt P41144); assay: Displacement of [3H]-U69593 from KOR in male Dunkin-Hartley guinea pig brain membrane assessed as inhibition constant incubated for 30 mins by liquid scintillation counter analysis; assay type: cell membranes
[2] = target: Sigma non-opioid intracellular receptor 1 (Rattus norvegicus, UniProt Q9R0C9); assay: Displacement of [3H]-pentazocine from sigma 1 receptor in male Sprague-Dawley rat liver membrane assessed as inhibition constant by liquid scintillation counter analysis; assay type: cell membranes
[3] = target: Delta-type opioid receptor (Rattus norvegicus, UniProt P33533); assay: Displacement of [3H]-Deltorphin from DOR in male Sprague-Dawley rat brain membrane assessed as inhibition constant incubated for 45 mins by liquid scintillation counter analysis; assay type: cell membranes
[4] = target: T1, Sigma intracellular receptor 2 (Rattus norvegicus, UniProt Q5U3Y7); assay: Displacement of [3H]-DTG from sigma 2 receptor in male Sprague-Dawley rat liver membrane assessed as inhibition constant in presence of pentazocine by liquid scintillation counter analysis; assay type: cell membranes
T1 sequence (Q5U3Y7 whole entry): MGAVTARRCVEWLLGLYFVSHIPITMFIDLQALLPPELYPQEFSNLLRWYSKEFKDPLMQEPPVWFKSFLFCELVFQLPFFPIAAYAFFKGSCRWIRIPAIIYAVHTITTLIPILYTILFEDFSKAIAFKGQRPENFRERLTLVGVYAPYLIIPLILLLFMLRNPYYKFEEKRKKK

Mu-type opioid receptor = Mu-type opioid receptor (Rattus norvegicus, UniProt P33535); assay: Displacement of [3H]-DAMGO from MOR in male Sprague-Dawley rat brain membrane assessed as inhibition constant incubated for 45 mins by liquid scintillation counter analysis; assay type: cell membranes
Mus musculus [5] = assay: Antinociceptive activity in formalin-induced male CD1 mouse assessed as reduction in nociceptive behavior by measuring decrease in flinches at behavioral pain phase (II) at 5 to 7 mg/kg, ip pre-administered with compound for 20 mins followed by formalin induction and measured for 1 hrs; assay type: functional, organism-based; conditions: dose 5-7 mg/kg, time 80.0 min
Summary of the method: (§1)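 Male CD1 mice, 8–12 weeks, randomized and acclimated 20 min. Drug in saline with 0.5% v/v DMSO given i.p. 20 min before formalin (5%, 10 μL) into the right hind-paw plantar surface. Licking, flicking or shaking of the injected paw recorded every 5 min for 1 h by a blinded observer.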

Mus musculus [6] = assay: Antinociceptive activity in formalin-induced male CD1 mouse assessed as reduction in nociceptive behavior by measuring decrease in lifting/licking time at behavioral pain phase (II) at 5 to 7 mg/kg, ip pre-administered with compound for 20 mins followed by formalin induction and measured for 1 hrs; assay type: functional, organism-based; conditions: dose 5-7 mg/kg, time 80.0 min; summary of the method: as §1
[7] = Stability of the compound in C57 mouse plasma at 200 uM measured at >= 20 mins by RP-HPLC analysis; assay type: ADME, cell-free
Summary of the method: (§2)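 A 10 mM DMSO stock was added to C57 mouse plasma prewarmed to 37 °C (final 200 μM) and held at 37 ± 0.5 °C. Samples taken at 0, 1, 5, 20 and 60 min were deproteinized 1:1 with acetonitrile containing 0.1% HCOOH (100 μM), centrifuged, filtered, and analysed by C18 RP-HPLC-DAD. Duplicates; t1/2 from a one-phase exponential decay fit with the plateau fixed at 0.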

[8] = Stability of the compound in C57 mouse plasma assessed as retention time at 200 uM measured up to 60 mins by RP-HPLC analysis; assay type: ADME, cell-free; conditions: 1 h; summary of the method: as §2
Mus musculus [9] = assay: Antinociceptive activity in formalin-induced male CD1 mouse model assessed as effect on nociceptive behavior by measuring rapid pain response (phase I) at 3 to 7 mg/kg, ip pre-administered with compound for 20 mins followed by formalin induction and measured for 1 hrs; assay type: functional, organism-based; conditions: dose 3-7 mg/kg, time 80.0 min; summary of the method: as §1
[10] = Stability of the compound in C57 mouse plasma at 200 uM measured up to 5 mins by RP-HPLC analysis; assay type: ADME, cell-free; summary of the method: as §2
[11] = Chemical stability of the compound in aqueous phosphate buffer at pH 7.4 assessed as half life at 200 uM by RP-HPLC analysis; assay type: physicochemical; conditions: pH 7.4, 200 µM
Summary of the method: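 A 10 mM DMSO stock was added to pH 7.4 phosphate buffer prewarmed to 37 °C (final 200 μM) and held at 37 ± 0.5 °C for up to 300 min. Aliquots were mixed 1:1 with acetonitrile (100 μM), filtered and run on C18 RP-HPLC with DAD at 285 nm against a 10–250 μM calibration curve. Duplicates; t1/2 from a one-phase exponential decay fit.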

[12] = Stability of the compound in C57 mouse plasma assessed as half life at 200 uM measured up to 60 mins by RP-HPLC analysis; assay type: ADME, cell-free; conditions: 1 h; summary of the method: as §2
Mus musculus [13] = assay: Antinociceptive activity in formalin-induced male CD1 mouse model assessed as effect on nociceptive behavior by measuring behavioral pain (phase II) at 3 mg/kg, ip pre-administered with compound for 20 mins followed by formalin induction and measured for 1 hrs; assay type: functional, organism-based; conditions: time 80.0 min; summary of the method: as §1

Sequence of Kappa-type opioid receptor (P41144 whole entry): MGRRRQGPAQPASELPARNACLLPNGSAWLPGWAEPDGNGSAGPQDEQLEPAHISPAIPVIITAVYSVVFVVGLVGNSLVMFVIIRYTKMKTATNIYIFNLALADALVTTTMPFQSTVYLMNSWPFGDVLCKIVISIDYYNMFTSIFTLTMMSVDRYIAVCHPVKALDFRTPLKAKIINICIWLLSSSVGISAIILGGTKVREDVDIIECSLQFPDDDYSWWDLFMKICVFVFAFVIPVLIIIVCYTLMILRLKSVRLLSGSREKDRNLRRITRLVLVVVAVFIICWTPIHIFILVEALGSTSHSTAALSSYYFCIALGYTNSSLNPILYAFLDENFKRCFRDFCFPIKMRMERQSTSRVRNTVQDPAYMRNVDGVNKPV
Sequence of Mu-type opioid receptor (P33535 whole entry): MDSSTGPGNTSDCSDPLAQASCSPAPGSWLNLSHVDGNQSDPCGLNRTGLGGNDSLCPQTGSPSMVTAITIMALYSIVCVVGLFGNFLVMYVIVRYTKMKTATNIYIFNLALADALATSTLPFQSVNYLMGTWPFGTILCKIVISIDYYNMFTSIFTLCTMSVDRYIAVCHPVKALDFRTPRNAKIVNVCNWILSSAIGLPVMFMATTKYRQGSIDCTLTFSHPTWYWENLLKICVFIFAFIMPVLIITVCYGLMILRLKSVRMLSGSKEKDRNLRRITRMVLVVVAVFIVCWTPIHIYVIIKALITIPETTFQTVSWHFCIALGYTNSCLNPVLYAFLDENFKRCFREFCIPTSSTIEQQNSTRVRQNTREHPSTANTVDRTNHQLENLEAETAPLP
Sequence of Delta-type opioid receptor (P33533 whole entry): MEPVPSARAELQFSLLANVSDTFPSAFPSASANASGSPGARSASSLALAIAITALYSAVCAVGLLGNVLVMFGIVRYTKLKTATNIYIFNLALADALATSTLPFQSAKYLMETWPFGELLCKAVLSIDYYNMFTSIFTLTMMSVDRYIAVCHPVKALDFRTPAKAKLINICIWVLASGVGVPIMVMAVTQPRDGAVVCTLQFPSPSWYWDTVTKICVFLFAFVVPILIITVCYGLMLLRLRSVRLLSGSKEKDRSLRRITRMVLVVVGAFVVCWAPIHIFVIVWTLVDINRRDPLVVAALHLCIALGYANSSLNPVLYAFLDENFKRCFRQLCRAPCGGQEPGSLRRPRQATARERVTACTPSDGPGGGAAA
Sequence of Sigma non-opioid intracellular receptor 1 (Q9R0C9 whole entry): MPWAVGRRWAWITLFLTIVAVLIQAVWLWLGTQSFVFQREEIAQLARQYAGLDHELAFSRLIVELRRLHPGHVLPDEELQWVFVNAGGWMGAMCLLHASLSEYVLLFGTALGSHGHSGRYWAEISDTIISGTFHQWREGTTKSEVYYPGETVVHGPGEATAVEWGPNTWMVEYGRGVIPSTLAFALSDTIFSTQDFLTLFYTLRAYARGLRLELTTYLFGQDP

Row | Compound | Ki [1] [µM] | Ki [2] [µM] | Ki [3] [µM] | Ki [4] [µM] | Ki (Mu-type opioid receptor) [µM] | Activity (Mus musculus [5]) | Activity (Mus musculus [6]) | Stability [7] | Retention_time [8] [min] | Activity (Mus musculus [9]) | Stability [10] | t1/2 [11] [h] | t1/2 [12] [h] | Activity (Mus musculus [13])
1 | C[C@@H]1[C@@H]2Cc3ccc(O)cc3[C@@]1(C)CCN2CCC(=O)O | > 5 | > 10 | > 5 | > 10 | > 5 | – | – | – | – | – | – | – | – | –
2 | COC(=O)CCCN1CC[C@]2(C)c3cc(O)ccc3C[C@H]1[C@H]2C | > 5 | 0.159 | > 5 | > 10 | > 5 | – | – | – | – | – | – | – | – | –
3 | C[C@@H]1[C@@H]2Cc3ccc(O)cc3[C@@]1(C)CCN2CCCC(C(=O)O)c1ccccc1 (mixture of isomers) | > 5 | > 10 | > 5 | > 10 | > 5 | – | – | – | – | – | – | – | – | –
4 | CCOC(=O)C(CN1CC[C@]2(C)c3cc(O)ccc3C[C@H]1[C@H]2C)c1ccccc1 (mixture of isomers) | > 5 | > 10 | > 5 | > 10 | > 5 | – | – | – | – | – | – | – | – | –
5 | COC(=O)CCN1CC[C@]2(C)c3cc(O)ccc3C[C@H]1[C@H]2C | > 5 | > 10 | > 5 | > 10 | > 5 | – | – | – | – | – | – | – | – | –
6 | C[C@@H]1[C@@H]2Cc3ccc(O)cc3[C@@]1(C)CCN2CCC(C(=O)O)c1ccccc1 (mixture of isomers) | > 5 | > 10 | > 5 | > 10 | > 5 | – | – | – | – | – | – | – | – | –
7 | CCOC(=O)C(CCN1CC[C@]2(C)c3cc(O)ccc3C[C@H]1[C@H]2C)c1ccccc1 (mixture of isomers) | > 5 | 0.0275 | > 5 | > 1 | > 5 | Active | Active | Unstable | 10.52 | Not active; Compound Did Not Significantly Modify Licking And Flicking/Shanking Time Of Injected Paw | Stable | 5 | 0.5178 | Not active; Compound Did Not Significantly Modify Licking And Flicking/Shanking Time Of Injected Paw
8 | CCOC(=O)C(CCCN1CC[C@]2(C)c3cc(O)ccc3C[C@H]1[C@H]2C)c1ccccc1 (mixture of isomers) | > 5 | 0.594 | > 5 | > 10 | > 5 | – | – | – | – | – | – | – | – | –
9 | C[C@@H]1[C@@H]2Cc3ccc(O)cc3[C@@]1(C)CCN2CC(C(=O)O)c1ccccc1 (mixture of isomers) | > 5 | 0.664 | > 5 | > 10 | > 5 | – | – | – | – | – | – | – | – | –
10 | C[C@@H]1[C@@H]2Cc3ccc(O)cc3[C@@]1(C)CCN2CCCC(=O)O | > 5 | > 10 | > 5 | > 10 | > 5 | – | – | – | – | – | – | – | – | –
